The record followed here is paper PMC6852796 (Asian Pacific Journal of Cancer Prevention : APJCP, 2019).

A short description of data set [1]: Glycation related cytotoxicity: test compound only, no MGO. Format: cell-based, murine. The settings on record: mouse, RAW 264.7 macrophages.
The nature of data set [2]: NOS related cytotoxicity, SRB viability of RAW 264.7. Format: cell-based, murine. To be noted: mouse, RAW 264.7 macrophages. Summed up: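 RAW 264.7 macrophages were maintained in high-glucose DMEM with 10% FBS and penicillin/streptomycin/[…] at 37 °C in humidified 5% CO2. The test compound's effect on their viability was measured by sulforhodamine B colorimetric staining, run alongside the LPS-stimulated nitrite assay.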

For data set [3], the target named is T1, Crude porcine PL type II (pancreatic lipase) (Sus scrofa, UniProt P00591).
T1 sequence (P00591 1-450): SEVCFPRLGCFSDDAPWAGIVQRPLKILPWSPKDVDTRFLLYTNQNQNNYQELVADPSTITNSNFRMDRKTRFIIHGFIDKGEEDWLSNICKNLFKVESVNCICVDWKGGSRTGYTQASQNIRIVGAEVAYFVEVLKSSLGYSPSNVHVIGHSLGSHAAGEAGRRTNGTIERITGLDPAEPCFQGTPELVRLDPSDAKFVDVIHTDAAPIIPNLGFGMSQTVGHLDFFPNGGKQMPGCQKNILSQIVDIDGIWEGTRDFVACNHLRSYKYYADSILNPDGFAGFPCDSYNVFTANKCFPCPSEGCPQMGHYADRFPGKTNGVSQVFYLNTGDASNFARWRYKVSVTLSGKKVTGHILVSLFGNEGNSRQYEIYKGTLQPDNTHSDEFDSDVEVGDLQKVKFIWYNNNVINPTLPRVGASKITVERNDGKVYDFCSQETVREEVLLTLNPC
The data set is described as follows: In vitro PL activity spectrophotometric assay. Format: biochemical. To be noted: PL-IC50 value, p-NPB substrate, 37 °C.

Data set [4] deals with LPS-induced nitric oxide production in RAW 264.7 macrophages. Nature of the data set: Anti-inflammatory. The settings on record: Mus musculus, RAW264.7, 24 h, read-out: NOS-IC50 value. Format: cell-based, murine. The gist of the method:
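Cells (2 x 10^5/well) were exposed to test compound (5-200 μg/mL) plus LPS 10 μg/mL for 24 h. Medium was mixed 1:1 with Griess reagent (1% sulfanilamide in 5% phosphoric acid; 0.1% naphthylethylenediamine-HCl) for 10 min at RT. A550 was read and nitrite taken from a sodium nitrite standard curve.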

Data set [5] can be described thus: Selective cytotoxicity SRB assay, periodontal fibroblasts. The settings on record: human, primary periodontal ligament fibroblasts (PDL), noncancerous. The class given is cell-based. The gist of the method:
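Primary human periodontal fibroblasts served as a noncancerous counter-screen for selective cytotoxicity. […] Assays were run in triplicate and reported as mean ± SD (n=3).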
For orientation: The SRB assay estimates cell density from bound dye.

Data set [6] concerns Methylglyoxal induced cytotoxicity in RAW264.7 murine macrophages. The data set is described as follows: Antiglycation determination via methylglyoxal induced cytotoxicity. The class given is cell-based. To be noted: RAW264.7, MGO 300 µM, 48 hr, SRB.
The test system of data set [7] is RAW 264.7 murine macrophages. Nature of the data set: Glycation related cytotoxicity: test compound only, no MGO. Format: cell-based. The settings on record: RAW264.7, in absence of MGO, 48 hr, SRB.

“And” between values parts separate entries of the source, which are not always exact repeats. Equal values may be shown once. Bounds are passed on as bounds.

One may read the IC50 as the concentration at which inhibition is half-maximal. Take `CCc1ccc(Nc2c(F)cc3c(=O)c(C(=O)O)cn(C4CC4)c3c2[N+](=O)[O-])cc1` [3a, 1-cyclopropyl-7-(4-ethyl-phenylamino)-6-fluoro-8-nitro-4-oxo-1,4-dihydro-quinoline-3-carboxylic acid]: the 50% inhibitory concentration (IC50) at 48 h in data set [1] is 437 µM and 180 µg/mL. In data set [2], this molecule gave an IC50 at 24 h of more than 200 µg/mL. The concentration for half-maximal inhibition (IC50) in data set [3] was 21.6 µM; in data set [4], 309 µM and 127 µg/mL. The IC50 at 72 h in data set [5] was 437 µM and 180 µg/mL.
In the case of `CCCCc1ccc(Nc2c(F)cc3c(=O)c(C(=O)O)cn(C4CC4)c3c2[N+](=O)[O-])cc1` [3b, 7-(4-butyl-phenylamino)-1-cyclopropyl-6-fluoro-8-nitro-4-oxo-1,4-dihydro-quinoline-3-carboxylic acid], the IC50 at 24 h in data set [2] is 144 µg/mL and 327 µM. The IC50 in data set [3] is 23.1 µM and 23.2 µM; in data set [4], 10.5 µg/mL and 23.8 µM. Also, the IC50 at 72 h in data set [5] was 416 µM and 183 µg/mL.
Consider `CCc1ccc(Nc2c(F)cc3c(=O)c(C(=O)O)cn(C4CC4)c3c2N)cc1` [4a, 8-amino-1-cyclopropyl-7-(4-ethyl-phenylamino)-6-fluoro-4-oxo-1,4-dihydro-quinoline-3-carboxylic acid], for which, in data set [1], the concentration for half-maximal inhibition (IC50) at 48 h was 3.05 µM and 1.2 µg/mL. This molecule also registered an IC50 at 24 h in data set [2] of more than 200 µg/mL. In addition, the half-inhibitory concentration (IC50) in data set [3] was 22.3 µM and 23.9 µM; in data set [4], 60 µM and 22.9 µg/mL. In data set [5], the IC50 at 72 h was 37.1 µM and 14.2 µg/mL.
As for `CCCCc1ccc(Nc2c(F)cc3c(=O)c(C(=O)O)cn(C4CC4)c3c2N)cc1` [4b, 8-amino-7-(4-butyl-phenylamino)-1-cyclopropyl-6-fluoro-4-oxo-1,4-dihydro-quinoline-3-carboxylic acid], in data set [1], the 50% inhibitory concentration (IC50) at 48 h was 8.51 µM and 3.5 µg/mL. The molecule also came in with a half-maximal inhibitory concentration (IC50) at 24 h in data set [2] of more than 200 µg/mL. Further, the IC50 was 74.7 µM and 69.6 µM in data set [3]; 29.8 µM and 12.2 µg/mL in data set [4]. Besides, the IC50 at 72 h in data set [5] was 407 µM and 167 µg/mL.
As to `CCc1ccc(-n2nnc3c4c(cc(F)c32)c(=O)c(C(=O)O)cn4C2CC2)cc1` [5a, 9-cyclopropyl-3-(4-ethyl-phenyl)-4-fluoro-6-oxo-6,9-dihydro-3H-[1,2,3]triazolo[4,5-h]quinoline-7-carboxylic acid], in data set [1], the IC50 at 48 h was 84.1 µM and 33 µg/mL. The half-maximal inhibitory concentration (IC50) at 24 h in data set [2] is more than 200 µg/mL. Further, the IC50 is 95.5 µM and 95.6 µM in data set [3]; 51.5 µM and 20.2 µg/mL in data set [4]. Also, the half-inhibitory concentration (IC50) at 72 h in data set [5] is 155 µM and 60.8 µg/mL.
Regarding `CCCCc1ccc(-n2nnc3c4c(cc(F)c32)c(=O)c(C(=O)O)cn4C2CC2)cc1` [5b, 3-(4-butyl-phenyl)-9-cyclopropyl-4-fluoro-6-oxo-6,9-dihydro-3H-[1,2,3]triazolo[4,5-h]quinoline-7-carboxylic acid], in data set [1], the 50% inhibitory concentration (IC50) at 48 h was 161 µM and 67.7 µg/mL. In data set [2], this molecule displayed an IC50 at 24 h of more than 200 µg/mL. The IC50 in data set [3] is 88.6 µM and 88.7 µM; in data set [4] it was 98.8 µM and 41.5 µg/mL. Further, in data set [5], the concentration for half-maximal inhibition (IC50) at 72 h is 42.5 µM and 17.9 µg/mL.
For `N=C(N)NN` [Aminogaunidine, Aminoguanidine, reference compound], in data set [6], the Glycation-IC50 value entry was “(0.34±0.0 µg/mL)”. The half-inhibitory concentration (IC50) turned out to be 3.1 ± 0.35 µM in data set [6] (read-out: Glycation-IC50 value) and 5390 ± 1350 µM in data set [7] (read-out: Glycation related Cytotox.-IC50 value). Besides, in data set [7], the “Glycation related Cytotox.-IC50 value” is given as “(596.62±148.8 µg/mL )”.
Consider `COc1ccc2c(c1)c(CC(=O)O)c(C)n2C(=O)c1ccc(Cl)cc1` [Indomethacin, reference compound], for which the half-inhibitory concentration (IC50) at 24 h in data set [2] was more than 200 µg/mL. Moreover, the concentration for half-maximal inhibition (IC50) in data set [4] is 212 µM and 75.9 µg/mL.
